Data set [1] can be described thus: Metal chelate stability constant of the compound assessed as copper ion complex formation. It is filed as physicochemical.
A short description of data set [2]: Lipophilicity, log P of the compound. The conditions noted are these: octanol/water.
Another data set concerns Pasteurella multocida. Nature of the data set: Antibacterial activity against Pasteurella multocida MB7 assessed as growth inhibition at 2 to 8 ug/mL. It is filed as functional, organism-based.
Data set [3] has as its system Pseudomonas aeruginosa. The experiment in a line: Antibacterial activity against Pseudomonas aeruginosa MB418 assessed as growth inhibition. It is filed as functional. In outline: (§1)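 MIC (µg/mL) by in vitro growth inhibition in an assay system at pH 7.4. Tetracycline was run routinely to check medium, incubation conditions and inoculum virility.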
The subject of another data set is Klebsiella aerogenes. The experiment in a line: Antibacterial activity against Klebsiella aerogenes MB1503 assessed as growth inhibition. It is filed as functional. In outline: as §1
A further data set relates to Bacillus subtilis. The experiment in a line: Antibacterial activity against Bacillus subtilis MB964 assessed as growth inhibition. It is filed as functional. In outline:
as §1

For data set [4], the system named is Staphylococcus aureus. The experiment in a line: Antibacterial activity against Staphylococcus aureus MB2865 assessed as growth inhibition. It is filed as functional. A digest of the protocol: as §1
The test system of data set [5] is Pseudomonas aeruginosa. The experiment in a line: Antibacterial activity against Pseudomonas aeruginosa MB2245 assessed as growth inhibition. It is filed as functional. A digest of the protocol: as §1
The next data set has as its system Proteus vulgaris. The experiment in a line: Antibacterial activity against Proteus vulgaris MB838 assessed as growth inhibition at 200 ug/mL. The data set is classed as functional, organism-based.
In the next data set the test system is Escherichia coli. The experiment in a line: Antibacterial activity against Escherichia coli MB2884 assessed as growth inhibition. It is filed as functional. In outline: as §1
The next data set relates to Streptococcus pyogenes. Nature of the data set: Antibacterial activity against Streptococcus pyogenes assessed as growth inhibition at 2 to 8 ug/mL. The data set is classed as functional, organism-based.
Data set [6] deals with Bordetella bronchiseptica. Nature of the data set: Antibacterial activity against Bordetella bronchiseptica MB3551 assessed as growth inhibition. It is filed as functional. A digest of the protocol: as §1
The next data set concerns Salmonella. Nature of the data set: Antibacterial activity against Salmonella schottmuelleri MB2837 assessed as growth inhibition. The data set is classed as functional. A digest of the protocol:
as §1

Data set [7] deals with Corynebacterium pseudodiphtheriticum. The experiment in a line: Antibacterial activity against Corynebacterium pseudodiphtheriticum assessed as growth inhibition at 2 to 8 ug/mL. The data set is classed as functional, organism-based.
Data set [8] has as its system Bordetella bronchiseptica. The experiment in a line: Antibacterial activity against Bordetella bronchiseptica MB905 assessed as growth inhibition. It is filed as functional. In outline: as §1
In data set [9] the test system is Staphylococcus aureus. Nature of the data set: Antibacterial activity against Staphylococcus aureus MB108 assessed as growth inhibition. It is filed as functional. In outline:
as §1

The test system of data set [10] is Corynebacterium pseudodiphtheriticum. Nature of the data set: Antibacterial activity against Corynebacterium pseudodiphtheriticum assessed as growth inhibition at 15 ug/mL. The data set is classed as functional, organism-based.

Each structure is given as a SMILES string. ≈ marks a conversion by molar mass, not a printed value. Calls of active or inactive are those of the source. The rule behind the calls is not given here.

`NCCCNCCCN` [NORSPERMIDINE]: the “log K” value in [1] is on record as 14.2.

One may read the logP as a log measure of how a compound divides between an organic and an aqueous phase. Turning to `NCCNCCNCCN` [TRIENTINE], the lipophilicity (logP) in data set [2] was -0.82.

For `NCCNCCCNCCN`, the “log K” value in data set [1] is reported as 23.9.

As usually defined, the MIC is the lowest concentration found to suppress growth. With `CC(C)(C)c1ccc(CCC(CCc2ccc(C(C)(C)C)cc2)NCCCNCCCN)cc1.Cl`, the “growth inhibition (GI)” value with Pasteurella multocida and with Streptococcus pyogenes was “Active” each time. Also, the minimal inhibitory concentration (MIC) in the data set with Pseudomonas aeruginosa [3] amounted to 8 µg/mL; in the data set with Klebsiella aerogenes, 15 µg/mL; in the data set with Bacillus subtilis, 2 µg/mL; with Staphylococcus aureus [4], 15 µg/mL; in the data set with Pseudomonas aeruginosa [5] it was 15 µg/mL; in the data set with Escherichia coli it was 6 µg/mL. Moreover, the MIC in data set [6] amounted to 4 µg/mL; with Salmonella, 4 µg/mL; in data set [8], 4 µg/mL; with Staphylococcus aureus [9] it was 6 µg/mL. The “growth inhibition (GI)” value (with Proteus vulgaris; in [7]) was “inactive” throughout.

In the case of `CN(C)[C@@H]1C(O)=C(C(N)=O)C(=O)[C@@]2(O)C(O)=C3C(=O)c4c(O)cccc4[C@@](C)(O)[C@H]3C[C@@H]12` [TETRACYCLINE], the “growth inhibition (GI)” value in the data set on Pasteurella multocida and in the data set with Streptococcus pyogenes was “Active” throughout. In addition, the minimum inhibitory concentration (MIC) with Pseudomonas aeruginosa [3] was found to be 20 µg/mL (≈ 45 µM); with Klebsiella aerogenes, 2 µg/mL (≈ 4.5 µM); in the data set with Bacillus subtilis it was 2 µg/mL (≈ 4.5 µM); in the data set on Staphylococcus aureus [4], 2 µg/mL (≈ 4.5 µM); in the data set with Pseudomonas aeruginosa [5] it was 30 µg/mL (≈ 67.5 µM); in the data set with Escherichia coli it was 30 µg/mL (≈ 67.5 µM). Besides, the minimal inhibitory concentration (MIC) (in [6]; in the data set on Salmonella; in data set [8]; with Staphylococcus aureus [9]) was 2 µg/mL (≈ 4.5 µM) each time. For the same compound, the “growth inhibition (GI)” value (with Proteus vulgaris; in [7]) was “inactive” in each case.

As to `CC1(C)C2CCC(C2)C1CCC(CCC1C2CCC(C2)C1(C)C)NCCCN1CCN(CCCN)CC1.Cl` (stereo not drawn), the “growth inhibition (GI)” value in the data set on Pasteurella multocida and in the data set with Streptococcus pyogenes was “Active” each time. Further, the MIC with Pseudomonas aeruginosa [3] is 200 µg/mL; in the data set on Klebsiella aerogenes, 4 µg/mL; in the data set on Bacillus subtilis, 8 µg/mL; with Staphylococcus aureus [4] it was 20 µg/mL; with Pseudomonas aeruginosa [5], 200 µg/mL; with Escherichia coli, 20 µg/mL. The minimum inhibitory concentration (MIC) in data set [6] is 8 µg/mL; with Salmonella, 6 µg/mL; in data set [8] it was 4 µg/mL; with Staphylococcus aureus [9] it was 6 µg/mL. For the same compound, the “growth inhibition (GI)” value (with Proteus vulgaris; in data set [7]) was “inactive” throughout.

With `CC1(C)C2CCC(C2)C1CCC(CCC1C2CCC(C2)C1(C)C)NCCCN(CCCN)CCCN.Cl` (stereo not drawn), the “growth inhibition (GI)” value in the data set with Pasteurella multocida and in the data set on Streptococcus pyogenes was “Active” throughout. The minimal inhibitory concentration (MIC) in the data set on Pseudomonas aeruginosa [3] was 50 µg/mL; in the data set with Klebsiella aerogenes, 30 µg/mL; in the data set on Bacillus subtilis it was 4 µg/mL; in the data set on Staphylococcus aureus [4], 4 µg/mL; in the data set with Pseudomonas aeruginosa [5] it was 30 µg/mL; with Escherichia coli, 50 µg/mL. Moreover, the minimum inhibitory concentration (MIC) was determined as 2 µg/mL in [6], 4 µg/mL in the data set on Salmonella, 4 µg/mL in data set [8] and 6 µg/mL in the data set with Staphylococcus aureus [9]. Further, the “growth inhibition (GI)” value (with Proteus vulgaris; in data set [7]) was “inactive” in each case.

Turning to `Cl.NCCNCCNCCNC(CCCC1CCCCC1)CCCC1CCCCC1`, the “growth inhibition (GI)” value in the data set with Pasteurella multocida and with Streptococcus pyogenes was “Active” in each case. Besides, the MIC in the data set on Pseudomonas aeruginosa [3] was 30 µg/mL; in the data set on Klebsiella aerogenes, 6 µg/mL; in the data set on Bacillus subtilis, 4 µg/mL; in the data set with Staphylococcus aureus [4] it was 15 µg/mL; in the data set with Pseudomonas aeruginosa [5] it was 30 µg/mL; in the data set with Escherichia coli, 10 µg/mL. In addition, the minimum inhibitory concentration (MIC) in data set [6] turned out to be 4 µg/mL; in the data set on Salmonella, 6 µg/mL; in [8], 6 µg/mL; in the data set on Staphylococcus aureus [9], 6 µg/mL. Besides, the “growth inhibition (GI)” value (in the data set on Proteus vulgaris; in [7]) was “inactive” each time.

Turning to `CC(C)c1ccc(CCC(CCc2ccc(C(C)C)cc2)NCCNCCNCCN)cc1.Cl`, the “growth inhibition (GI)” value in the data set on Pasteurella multocida and with Streptococcus pyogenes was “Active” each time. Also, the minimum inhibitory concentration (MIC) in the data set on Pseudomonas aeruginosa [3] is 40 µg/mL; with Klebsiella aerogenes, 40 µg/mL; in the data set on Bacillus subtilis it was 6 µg/mL; in the data set with Staphylococcus aureus [4], 30 µg/mL; in the data set with Pseudomonas aeruginosa [5], 60 µg/mL; in the data set on Escherichia coli it was 30 µg/mL. In addition, the MIC in data set [6] stood at 15 µg/mL; in the data set with Salmonella it was 4 µg/mL; in data set [8], 8 µg/mL; with Staphylococcus aureus [9], 6 µg/mL. For the same compound, the “growth inhibition (GI)” value (in the data set with Proteus vulgaris; in data set [7]) was “inactive” in each case.

On to `Cl.NCCCNCCCNC(CC1CCCCC1)CC1CCCCC1`, for which the “growth inhibition (GI)” value with Pasteurella multocida and with Streptococcus pyogenes was “Active” throughout. In addition, the minimal inhibitory concentration (MIC) came out at 60 µg/mL with Pseudomonas aeruginosa [3]; 8 µg/mL with Klebsiella aerogenes; 10 µg/mL with Bacillus subtilis; 40 µg/mL in the data set on Staphylococcus aureus [4]; 40 µg/mL in the data set with Pseudomonas aeruginosa [5]; 40 µg/mL in the data set with Escherichia coli. For the same compound, the minimum inhibitory concentration (MIC) in data set [6] is 6 µg/mL; in the data set with Salmonella, 4 µg/mL; in [8], 4 µg/mL; in the data set with Staphylococcus aureus [9], 30 µg/mL. Moreover, the “growth inhibition (GI)” value (in the data set with Proteus vulgaris; in [7]) was “inactive” each time.

Consider `Cl.NCCCNCCCNC(CCCCC1CCCCC1)CCCCC1CCCCC1`, for which the “growth inhibition (GI)” value in the data set with Pasteurella multocida and in the data set with Streptococcus pyogenes was “Active” in each case. For the same compound, the minimal inhibitory concentration (MIC) in the data set with Pseudomonas aeruginosa [3] worked out at 10 µg/mL; in the data set on Klebsiella aerogenes, 20 µg/mL; in the data set on Bacillus subtilis it was 8 µg/mL; with Staphylococcus aureus [4], 20 µg/mL; in the data set on Pseudomonas aeruginosa [5], 15 µg/mL; in the data set with Escherichia coli, 20 µg/mL. Also, the minimum inhibitory concentration (MIC) turned out to be 4 µg/mL in data set [6], 6 µg/mL in the data set with Salmonella, 4 µg/mL in data set [8] and 10 µg/mL with Staphylococcus aureus [9]. Also, the “growth inhibition (GI)” value (in the data set with Proteus vulgaris; in data set [7]) was “inactive” throughout.

For the compound `CC1(C)C2CCC(C2)C1CCC(CCC1C2CCC(C2)C1(C)C)NCCNCCNCCN.Cl` (stereo not drawn), the “growth inhibition (GI)” value with Pasteurella multocida and with Streptococcus pyogenes was “Active” each time. Also, the MIC with Pseudomonas aeruginosa [3] is 50 µg/mL; with Klebsiella aerogenes, 8 µg/mL; in the data set on Bacillus subtilis, 4 µg/mL; in the data set on Staphylococcus aureus [4], 30 µg/mL; in the data set on Pseudomonas aeruginosa [5], 30 µg/mL; with Escherichia coli it was 8 µg/mL. The MIC in [6] is 10 µg/mL; with Salmonella, 4 µg/mL; in [8] it was 4 µg/mL; with Staphylococcus aureus [9], 4 µg/mL. Also, the “growth inhibition (GI)” value (with Proteus vulgaris; in data set [7]) was “inactive” in each case.

Turning to `CC(C)(C)c1ccc(CCCC(CCCc2ccc(C(C)(C)C)cc2)NCCCNCCCNCCCN)cc1.Cl`, the “growth inhibition (GI)” value (in the data set on Pasteurella multocida; in the data set on Streptococcus pyogenes; in data set [10]) was “Active” each time. Besides, the MIC is 80 µg/mL in the data set on Pseudomonas aeruginosa [3]; > 200 µg/mL with Klebsiella aerogenes; 10 µg/mL with Bacillus subtilis; 20 µg/mL in the data set on Staphylococcus aureus [4]; 100 µg/mL in the data set with Pseudomonas aeruginosa [5]; > 200 µg/mL in the data set on Escherichia coli. The minimal inhibitory concentration (MIC) in data set [6] came to 30 µg/mL; in the data set on Salmonella it was 15 µg/mL; in [8], 20 µg/mL; in the data set on Staphylococcus aureus [9], 30 µg/mL. Also, the “growth inhibition (GI)” value with Proteus vulgaris is “inactive”.

The record behind these values is ChEMBL document CHEMBL3243989, “Antibacterial N-[omega, omega'-bis(alicyclic and aryl)-sec-alkyl]poly(methylene)triamine and -tetramine hydrochloride salts” (J Med Chem, 1979).
